Key:
[1] = Antiinflammatory activity in human neutrophils assessed as inhibition of fMLP/cytochalasin B-induced superoxide radical anion generation; type: functional, cell-based; conditions: Neutrophil
Outline: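 Neutrophils from healthy adult donors were isolated by dextran sedimentation, Ficoll Hypaque centrifugation and hypotonic RBC lysis, then kept in Ca2+-free HBSS pH 7.4 at 4 °C. Cells with 0.5 mg/mL ferricytochrome c and 1 mM Ca2+ were equilibrated 2 min at 37 °C and given compound for 5 min. CB 1 µg/mL was added 3 min before 100 nM fMLP (10 min). SOD-inhibitable A550 was read continuously.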

[2] = Antiinflammatory activity in human neutrophils assessed as inhibition of fMLP/Cytochalasin B-induced elastase release; type: functional, cell-based; conditions: Neutrophil
Outline: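 Elastase release (azurophilic degranulation) was measured in donor neutrophils (6 × 10^5/mL) with MeO-Suc-Ala-Ala-Pro-Val-p-nitroanilide substrate at 100 µM. Cells were equilibrated 2 min at 37 °C, then pretreated with compound for 5 min. Stimulation was with fMLP 100 nM plus cytochalasin B 0.5 µg/mL, and A405 was monitored continuously. IC50 came from concentration-dependent inhibition.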

Row | IC50 [1] [µM] | IC50 [2] [µM] | Structure (SMILES)
1 | 41.4 | > 50 | COc1cc2ccc(=O)oc2cc1OC [SCOPARONE]
2 | 40.2 | > 50 | COc1cc([C@@H]2OC[C@@H]3[C@H]2CO[C@H]3c2cc(OC)c(O)c(OC)c2)cc(OC)c1O
3 | 13.7 | > 50 | CC[C@@H]1OC(=O)c2c1cc(OC)c(OC)c2O
4 | 29.8 | > 50 | CC[C@@H]1OC(=O)c2c1ccc(OC)c2O
5 | 45.3 | 38.6 | C/C=C1\OC(=O)c2c1ccc(OC)c2O
6 | 48.6 | > 50 | COc1cc2ccc(=O)oc2c(OC)c1OC [FRAXIDIN METHYL ETHER]
7 | 17.6 | > 50 | CC[C@@H]1OC(=O)c2c1cc(OC)c(OC)c2OC
8 | > 50 | 33.9 | C/C=C1\OC(=O)c2c1ccc(OC)c2OC
9 | 21.2 | > 50 | CC[C@H]1OC(=O)c2c1ccc(OC)c2O

Row | Structure (SMILES) | IC50 [1] [µM] | IC50 [2] [µM]
10 | c1ccc2c(c1)[I+]c1ccccc1-2 [DIPHENYLENEIODONIUM] | 1.7 | 
11 | O=S(=O)(F)Cc1ccccc1 [PHENYLMETHYLSULFONYLFLUORIDE] |  | 202
